The source of these data is ChEMBL document CHEMBL1143610, “Applying linear interaction energy method for rational design of noncompetitive allosteric inhibitors of the sarco- and endoplasmic reticulum calcium-ATPase” (J Med Chem, 2005).

For assay [1], the target named is T1, Sarcoplasmic/endoplasmic reticulum calcium ATPase 1 (Homo sapiens, UniProt O14983). Nature of the assay: Inhibitory potency against sarco- endoplasmic reticulum calcium-ATPase in relative to thapsigargin (Experimental).
Target sequence in this assay (O14983 whole entry, looked up): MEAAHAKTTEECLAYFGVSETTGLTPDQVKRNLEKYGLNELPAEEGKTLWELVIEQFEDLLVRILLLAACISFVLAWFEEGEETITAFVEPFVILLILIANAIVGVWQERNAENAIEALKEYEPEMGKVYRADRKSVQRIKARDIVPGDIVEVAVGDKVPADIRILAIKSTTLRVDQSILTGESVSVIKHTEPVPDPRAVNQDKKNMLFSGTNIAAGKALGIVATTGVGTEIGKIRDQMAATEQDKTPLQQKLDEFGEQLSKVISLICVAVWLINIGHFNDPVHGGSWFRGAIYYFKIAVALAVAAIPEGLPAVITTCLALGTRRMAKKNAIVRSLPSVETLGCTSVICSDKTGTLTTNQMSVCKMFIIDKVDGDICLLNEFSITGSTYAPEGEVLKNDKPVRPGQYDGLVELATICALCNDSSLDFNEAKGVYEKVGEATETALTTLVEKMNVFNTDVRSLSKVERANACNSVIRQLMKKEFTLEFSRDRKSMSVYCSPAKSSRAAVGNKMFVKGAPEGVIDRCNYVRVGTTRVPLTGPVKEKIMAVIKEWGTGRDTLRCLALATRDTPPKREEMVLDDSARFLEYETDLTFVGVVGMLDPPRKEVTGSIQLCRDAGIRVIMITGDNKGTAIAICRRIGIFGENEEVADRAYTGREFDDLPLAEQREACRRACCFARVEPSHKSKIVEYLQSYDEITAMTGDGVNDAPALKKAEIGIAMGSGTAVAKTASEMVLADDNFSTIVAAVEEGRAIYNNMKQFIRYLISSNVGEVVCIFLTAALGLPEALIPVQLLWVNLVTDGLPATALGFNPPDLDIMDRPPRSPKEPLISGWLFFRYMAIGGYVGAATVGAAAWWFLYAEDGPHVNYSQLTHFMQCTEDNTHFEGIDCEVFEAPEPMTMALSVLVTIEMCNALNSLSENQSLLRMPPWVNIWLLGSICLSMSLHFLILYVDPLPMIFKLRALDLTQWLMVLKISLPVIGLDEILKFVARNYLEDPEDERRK
Assay [2] deals with T1, Sarcoplasmic/endoplasmic reticulum calcium ATPase 1. Nature of the assay: Inhibitory activity against sarco- endoplasmic reticulum calcium-ATPase.
Target sequence in this assay (O14983 whole entry): as the sequence (O14983 whole entry, looked up) above
For assay [3] the target is unchanged. As to the kind of experiment: Inhibitory potency against sarco- endoplasmic reticulum calcium-ATPase in relative to thapsigargin by using SGB-LIE method. In outline:
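SGB-LIE computation with a surface generalized Born continuum solvent. SERCA coordinates came from one TG-bound monomer of PDB 1IWO, truncated to the transmembrane domain, lumen and the near-membrane cytoplasmic part. Histidine protonation was set to favour H-bonds. Ligands were superimposed on bound TG, with O-8 side chains in the hydrophobic channel. Vacuum minimisation held protein atoms fixed except nonpolar H. LIE parameters were fitted to experimental data for 20 training analogues.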
Target sequence in this assay (O14983 whole entry, looked up): as above

In general, IC50 refers to the point on the concentration scale where inhibition reaches its midpoint. Turning to `CCCCCCCC(=O)O[C@@H]1C(=O)C(C)=C2[C@H]1[C@@](C)(OC(C)=O)C[C@H](OC(=O)CCCCCCCCCCC(=O)O)[C@@]1(O)[C@H]2OC(=O)[C@@]1(C)O`, the RIC50 in assay [1] came to 0.25; in assay [3], 2.08. Further, the IC50 in assay [2] was determined as 2.08 nM.
